Results from ChEMBL document CHEMBL4270513, “Replacement of Arg with Nle and modified D-Phe in the core sequence of MSHs, Ac-His-D-Phe-Arg-Trp-NH2, leads to hMC1R selectivity and pigmentation” (Eur J Med Chem, 2018).
The source made the active and inactive calls. The rule behind the calls is not given here. Square brackets hold non-standard residues; d marks the D form. Peptide text beside a SMILES is read from it. dPhe(4-CF3) = N[C@H](Cc1ccc(C(F)(F)F)cc1)C(=O)O; dPhe(4-Br) = N[C@H](Cc1ccc(Br)cc1)C(=O)O; d2Nal = N[C@H](Cc1ccc2ccccc2c1)C(=O)O; Nle = CCCC[C@H](N)C(=O)O

How the values were obtained:
Melanocortin receptor 5 [1] = target: T1, Melanocortin receptor 5 (Homo sapiens, UniProt P33032); experiment: Displacement of [125I]-[Nle4,d-Phe7]-alpha-MSH from human MC5R expressed in HEK293 cells after 40 mins by gamma counting analysis; format: cell-based
T1 sequence (P33032 whole entry): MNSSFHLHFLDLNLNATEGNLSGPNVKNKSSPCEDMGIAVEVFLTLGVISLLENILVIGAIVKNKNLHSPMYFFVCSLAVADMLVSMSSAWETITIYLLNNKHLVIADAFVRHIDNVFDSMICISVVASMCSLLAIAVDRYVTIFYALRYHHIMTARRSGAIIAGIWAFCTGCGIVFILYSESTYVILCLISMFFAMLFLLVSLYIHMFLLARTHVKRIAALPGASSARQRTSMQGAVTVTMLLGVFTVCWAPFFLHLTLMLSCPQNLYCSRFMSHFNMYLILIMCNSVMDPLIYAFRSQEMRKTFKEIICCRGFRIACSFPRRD

Melanocortin receptor 3 [2] = target: T2, Melanocortin receptor 3 (Homo sapiens, UniProt P41968); experiment: Displacement of [125I]-[Nle4,d-Phe7]-alpha-MSH from human MC3R expressed in HEK293 cells after 40 mins by gamma counting analysis; format: cell-based
T2 sequence (P41968 whole entry): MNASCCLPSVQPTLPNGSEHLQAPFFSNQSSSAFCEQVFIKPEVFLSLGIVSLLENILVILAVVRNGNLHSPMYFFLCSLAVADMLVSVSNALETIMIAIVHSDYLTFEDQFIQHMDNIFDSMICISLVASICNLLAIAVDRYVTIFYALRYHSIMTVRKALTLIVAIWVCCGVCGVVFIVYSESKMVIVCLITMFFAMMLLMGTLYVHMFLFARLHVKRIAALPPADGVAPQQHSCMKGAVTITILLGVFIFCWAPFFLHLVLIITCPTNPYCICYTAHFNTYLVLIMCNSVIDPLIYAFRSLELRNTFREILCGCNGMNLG

Melanocortin receptor 3 [3] = target: T2, Melanocortin receptor 3; experiment: Agonist activity at human MC3R expressed in HEK293 cells after 3 mins by cAMP assay; format: functional, cell-based
[4] = target: T3, Melanocyte-stimulating hormone receptor (Homo sapiens, UniProt Q01726); experiment: Agonist activity at human MC1R expressed in HEK293 cells after 3 mins by cAMP assay; format: functional, cell-based
Melanocortin receptor 5 [5] = target: T1, Melanocortin receptor 5; experiment: Agonist activity at human MC5R expressed in HEK293 cells after 3 mins by cAMP assay; format: functional, cell-based
[6] = target: T3, Melanocyte-stimulating hormone receptor; experiment: Displacement of [125I]-[Nle4,d-Phe7]-alpha-MSH from human MC1R expressed in HEK293 cells after 40 mins by gamma counting analysis; format: cell-based
Melanocortin receptor 5 [7] = target: T1, Melanocortin receptor 5; experiment: Displacement of [125I]-[Nle4,d-Phe7]-alpha-MSH from human MC5R expressed in HEK293 cells at 10 uM after 40 mins by gamma counting analysis relative to control; format: cell-based
How it was run: (§1)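 Binding efficiency = maximal % displacement of [125I]-NDP-α-MSH observed at 10 μM peptide; 0% displacement at 10 μM scored as no binding.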

Melanocortin receptor 3 [8] = target: T2, Melanocortin receptor 3; experiment: Displacement of [125I]-[Nle4,d-Phe7]-alpha-MSH from human MC3R expressed in HEK293 cells at 10 uM after 40 mins by gamma counting analysis relative to control; format: cell-based; how it was run: as §1
[9] = target: T3, Melanocyte-stimulating hormone receptor; experiment: Displacement of [125I]-[Nle4,d-Phe7]-alpha-MSH from human MC1R expressed in HEK293 cells at 10 uM after 40 mins by gamma counting analysis relative to control; format: cell-based; how it was run: as §1
Melanocortin receptor 5 [10] = target: T1, Melanocortin receptor 5; experiment: Agonist activity at human MC5R expressed in HEK293 cells at 10 uM after 3 mins by cAMP assay relative to MT-2; format: functional, cell-based
How it was run: (§2)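 cAMP produced at a single 10 μM peptide concentration, expressed as % of the response to MT-II run as control; 0% accumulation reported as no activity.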

Melanocortin receptor 3 [11] = target: T2, Melanocortin receptor 3; experiment: Agonist activity at human MC3R expressed in HEK293 cells at 10 uM after 3 mins by cAMP assay relative to MT-2; format: functional, cell-based; how it was run: as §2
[12] = target: T3, Melanocyte-stimulating hormone receptor; experiment: Agonist activity at human MC1R expressed in HEK293 cells at 10 uM after 3 mins by cAMP assay relative to MT-2; format: functional, cell-based; how it was run: as §2
Melanocortin receptor 4 [13] = target: T4, Melanocortin receptor 4 (Homo sapiens, UniProt P32245); experiment: Agonist activity at human MC4R expressed in HEK293 cells after 3 mins by cAMP assay; format: functional, cell-based
T4 sequence (P32245 whole entry): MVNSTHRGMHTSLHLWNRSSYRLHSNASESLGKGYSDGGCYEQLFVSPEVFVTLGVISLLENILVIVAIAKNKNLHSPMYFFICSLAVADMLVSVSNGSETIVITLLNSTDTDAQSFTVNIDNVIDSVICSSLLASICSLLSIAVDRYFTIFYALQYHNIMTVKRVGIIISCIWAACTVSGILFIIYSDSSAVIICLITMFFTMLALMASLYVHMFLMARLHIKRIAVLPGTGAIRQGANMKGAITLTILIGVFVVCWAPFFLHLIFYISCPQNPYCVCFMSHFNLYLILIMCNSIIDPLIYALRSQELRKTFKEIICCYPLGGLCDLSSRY

Melanocortin receptor 4 [14] = target: T4, Melanocortin receptor 4; experiment: Displacement of [125I]-[Nle4,d-Phe7]-alpha-MSH from human MC4R expressed in HEK293 cells after 40 mins by gamma counting analysis; format: cell-based
Homo sapiens [15] = organism: Homo sapiens; experiment: Selectivity ratio of EC50 for human MC4R to EC50 for human MC1R
Anolis carolinensis = experiment: Induction of pigmentation effect in lizard at 3 ug/g, ip at 1 hr post dose; format: functional, organism-based
How it was run: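 Anolis carolinensis lizards, peptide dissolved in saline at 1 mM, single intraperitoneal dose of 3 μg/g body weight; vehicle-injected animals as control. Skin colour change versus pre-injection appearance scored visually and photographed, followed up to 24 h.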

Homo sapiens [16] = organism: Homo sapiens; experiment: Selectivity ratio of EC50 for human MC5R to EC50 for human MC1R
Homo sapiens [17] = organism: Homo sapiens; experiment: Selectivity ratio of EC50 for human MC3R to EC50 for human MC1R

| SMILES | IC50 (Melanocortin receptor 5 [1]) | IC50 (Melanocortin receptor 3 [2]) | EC50 (Melanocortin receptor 3 [3]) | EC50 [4] | EC50 (Melanocortin receptor 5 [5]) | IC50 [6] | %max (Melanocortin receptor 5 [7]) | %max (Melanocortin receptor 3 [8]) | %max [9] | Activity (Melanocortin receptor 5 [10]) | Activity (Melanocortin receptor 3 [11]) | Activity [12] | EC50 (Melanocortin receptor 4 [13]) | IC50 (Melanocortin receptor 4 [14]) | Ratio EC50 (Homo sapiens [15]) | Activity (Anolis carolinensis) | Ratio EC50 (Homo sapiens [16]) | Ratio EC50 (Homo sapiens [17]) |
| --- | --- | --- | --- | --- | --- | --- | --- | --- | --- | --- | --- | --- | --- | --- | --- | --- | --- | --- |
| CC(=O)N[C@@H](Cc1cnc[nH]1)C(=O)N[C@H](Cc1ccccc1)C(=O)N[C@@H](CCCN=C(N)N)C(=O)N[C@@H](Cc1c[nH]c2ccccc12)C(N)=O | 109 nM | 63 nM | 7.1 nM | 4.3 nM | 3.9 nM | 105 nM | – | – | – | – | – | – | – | – | – | – | – | – |
| CC(=O)N[C@@H](Cc1cnc[nH]1)C(=O)N[C@H](Cc1ccccc1)C(=O)N[C@@H](CCCNC(=N)N)C(=O)N[C@@H](Cc1c[nH]c2ccccc12)C(N)=O | – | – | – | – | – | – | 100% | 100% | 100% | 63% | 100% | 100% | – | – | – | – | – | – |
| CCCC[C@H](NC(=O)[C@@H](Cc1ccc2ccccc2c1)NC(=O)[C@H](Cc1cnc[nH]1)NC(C)=O)C(=O)N[C@@H](Cc1c[nH]c2ccccc12)C(N)=O (Ac-H[d2Nal][Nle]W-NH2) | – | > 1000 nM | 255 nM | 418 nM | – | > 1000 nM | 0% | 80% | 65% | 0% | 17% | 100% | 133 nM | > 1000 nM | – | – | – | – |
| CCCC[C@H](NC(=O)[C@@H](Cc1ccccc1)NC(=O)[C@H](Cc1cnc[nH]1)NC(C)=O)C(=O)N[C@@H](Cc1c[nH]c2ccccc12)C(N)=O (Ac-H[dF][Nle]W-NH2) | 46 nM | > 1000 nM | 120 nM | 52 nM | 37 nM | 50 nM | 44% | 15% | 42% | 48% | 100% | 100% | 928 nM | 65 nM | – | – | – | – |
| CCCC[C@H](NC(=O)[C@@H](Cc1ccc(Br)cc1)NC(=O)[C@H](Cc1cnc[nH]1)NC(C)=O)C(=O)N[C@@H](Cc1c[nH]c2ccccc12)C(N)=O (Ac-H[dPhe(4-Br)][Nle]W-NH2) | – | 224 nM | 57 nM | 11 nM | > 1000 nM | 154 nM | 0% | 51% | 61% | 33% | 93% | 100% | 36 nM | 53 nM | – | – | – | – |
| CCCC[C@H](NC(=O)[C@@H](Cc1ccc(C(F)(F)F)cc1)NC(=O)[C@H](Cc1cnc[nH]1)NC(C)=O)C(=O)N[C@@H](Cc1c[nH]c2ccccc12)C(N)=O (Ac-H[dPhe(4-CF3)][Nle]W-NH2) | 37 nM | 90 nM | 252 nM | 10 nM | > 1000 nM | 339 nM | 37% | 62% | 49% | 44% | 85% | 100% | 407 nM | 835 nM | 41 | Active | > 100 | 25 |
